The source of these data is ChEMBL document CHEMBL5352453, “Hit-to-lead optimization of a 2-aminobenzimidazole series as new candidates for chagas disease” (Eur J Med Chem, 2023).

Data set [1] concerns Trypanosoma cruzi. The data set is described as follows: Antitrypanosomal activity against Trypanosoma cruzi Tulahuen CL2 amastigotes expressing beta galactosidase infected in human MRC5 cells assessed as reduction in parasite burden using chlorophenol red beta-D-galactopyranoside as substrate and measured after 7 days by spectrophotometric analysis. Type of data set: functional, organism-based. The settings on record: Tulahuen CL2, MRC5, 168 h. An outline of the steps:
(§1)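 T. cruzi Tulahuen CL2 β-galactosidase strain grown in MRC-5 cells (MEM, 5% heat-inactivated FCS, 37 °C, 5% CO2). MRC-5 cells (4 x 10^3/well) plus parasites (4 x 10^4/well) exposed 7 days to 4-fold dilutions from 64 µM down; final DMSO <1%. CPRG with Nonidet added, absorbance at 540 nm after 4 h. IC50 calculated against untreated-infected (100%) and non-infected (0%) controls. SI = MRC-5 CC50/IC50.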

Data set [2] can be described thus: Selectivity index, ratio of CC50 for cytotoxicity against human MRC5 cells to EC50 for Trypanosoma cruzi Tulahuen CL2 amastigotes expressing beta galactosidase infected in human MRC5 cells. Type of data set: toxicity, cell-based. Conditions: read-out: Selectivity Index. In short, it runs like this: as §1
Data set [3] can be described thus: Metabolic stability in CD1 mouse liver microsomes assessed as intrinsic clearance measured upto 60 mins by LC-MS/MS analysis. Type of data set: ADME. The settings on record: read-out: CLH. In short, it runs like this:
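CD1 mouse liver microsomes at 0.25 mg/mL, compound at 0.5 µM, pH 7.4, 37 °C, started with NADPH. Sampled at 0, 5, 10, 20, 30 and 60 min and quenched with acetonitrile:methanol containing tolbutamide. Measured by LC-MS/MS; CLint (k × 1000/0.25, µL/min/mg) derived by non-linear regression of % remaining over time.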
For orientation: Liver microsomes are vesicles of endoplasmic reticulum, rich in cytochrome P450 enzymes.

A short description of data set [4]: Drug metabolism in S9 cells assessed as turnover. The settings on record: mouse.
The test system of data set [5] is Trypanosoma cruzi. The data set is described as follows: Antitrypanosomal activity against intracellular Trypanosoma cruzi amastigote infected primary peritoneal mouse macrophages assessed as reduction in infection rate. The data set is classed as functional. An outline of the steps:
(§2)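 High-content imaging of primary mouse macrophages infected with T. cruzi. Counts both amastigotes per cell and percentage of infected cells. 96 h exposure, with maximal activity scored at 10 µM. IC50 and IC90 against intracellular amastigotes taken from the same 96 h incubation.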

The test system of data set [6] is Trypanosoma cruzi. Kind of data set: Antitrypanosomal activity against intracellular Trypanosoma cruzi amastigote infected primary peritoneal mouse macrophages assessed as reduction in amastigote population measured after 96 hrs. The data set is classed as functional, organism-based. Conditions: for IC50: 96 h; for IC90: time 96 hrs. An outline of the steps:
as §2

A short description of data set [7]: Cytotoxicity against rat L6 cells assessed as reduction in cell viability measured after 24 hrs by colorimetric assay. Type of data set: toxicity, cell-based.
Data set [8] is described as follows: Cytotoxicity against human MRC5 cells assessed as reduction in cell viability measured after 24 hrs by colorimetric assay. Type of data set: toxicity, cell-based.
Data set [9] is described as follows: Kinetic solubility of the compound at pH 7.4 PBS buffer measured after 24 hrs shaken by LC-MS/MS analysis. Type of data set: physicochemical. The settings on record: read-out: Kinetic_solubility. An outline of the steps:
(§3)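 Compounds from 10 mM DMSO stocks diluted in PBS pH 7.4 or pH 2.0 to 250 µM final, 2.5% DMSO, in duplicate. Shaken 24 ± 1 h at 200 rpm, room temperature, then centrifuged to remove precipitate. Supernatant quantified by LC-MS/MS against per-compound calibration at 1–50 µM.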

Data set [10] can be described thus: Cytotoxicity against human HepG2 cells assessed as reduction in cell viability measured after 24 hrs by colorimetric assay. Type of data set: toxicity, cell-based.
In data set [11] the test system is Trypanosoma cruzi. The data set is described as follows: Antitrypanosomal activity against intracellular Trypanosoma cruzi amastigote infected primary peritoneal mouse macrophages assessed as reduction in amastigote population. The data set is classed as functional. Further details: concentration or dose not given beside the values. In short, it runs like this: as §2

Data set [12] in a line: Cytotoxicity against mouse 3T3 cells assessed as reduction in cell viability measured after 24 hrs by colorimetric assay. Type of data set: toxicity, cell-based. The settings on record: NIH3T3 cells.
Data set [13] is described as follows: Passive permeability of the compound at 10 uM at pH 6.5 to 7.4 donor portion/acceptor portion by PAPMA assay. The data set is classed as ADME. The settings on record: not told, read-out: permeability. An outline of the steps:
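PAMPA on pre-coated membranes. Donor holds 10 µM compound in PBS pH 6.5; acceptor holds PBS pH 7.4. Incubated 5 h at 37 °C. Donor, acceptor and initial donor samples quenched and quantified by LC-MS/MS to calculate effective permeability (Pe). Run in triplicate.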

The nature of data set [14]: Kinetic solubility of the compound at pH 2 PBS buffer measured after 24 hrs shaken by LC-MS/MS analysis. Conditions: read-out: Kinetic_solubility. The data set is classed as physicochemical. In short, it runs like this: as §3
A short description of data set [15]: Cytotoxicity against primary peritoneal mouse macrophages assessed as reduction in cell viability measured after 24 hrs by colorimetric assay. The data set is classed as toxicity, cell-based, Peritoneal macrophage.
Data set [16] concerns Trypanosoma cruzi. The data set is described as follows: Antitrypanosomal activity against intracellular Trypanosoma cruzi amastigote infected mouse 3T3 cells assessed as reduction in amastigote population measured after 48 hrs.

As a reminder, the IC50 is the concentration at which inhibition is half-maximal. For the molecule `CCCn1c(NC(=O)c2cccnc2)nc2cc(F)ccc21`, in the data set with Trypanosoma cruzi [1], the concentration for half-maximal inhibition (IC50) was 8200 nM. In data set [2], the selectivity ratio was > 8. Moreover, the microsomal CLint in data set [3] was determined as 164 µL/min/mg. For the same molecule, the metabolised in [4] worked out at 1.91%.
By IC90 is commonly meant the point of the concentration-response curve where the effect stands at 90%. The CC50 is the concentration giving 50% cytotoxicity. For `N#Cc1ccc2nc(NC(=O)c3cc(C(F)(F)F)n[nH]3)n(CC(F)(F)F)c2c1`, in the data set with Trypanosoma cruzi [5], the “inhibition (INH)” value came to 97%. For the same molecule, the IC50 in the data set with Trypanosoma cruzi [1] worked out at 1500 nM; in the data set on Trypanosoma cruzi [6], 570 nM. In data set [2], the selectivity ratio is > 42. Also, in the data set on Trypanosoma cruzi [6], the IC90 was determined as 880 nM. The 50% cytotoxic concentration (CC50) at 24 h in data set [7] was 12000 nM; in [8], > 64000 nM; in [10], 1800 nM; in data set [12] it was > 40000 nM; in [15], 25000 nM. Moreover, the solubility kinetic at 24 h in data set [9] and in data set [14] was < 1 µM in each case. Also, the Activity in the data set on Trypanosoma cruzi [11] is 99%. Moreover, the microsomal CLint in data set [3] was 25 µL/min/mg. In [13], the Papp at 10 µM was 2 ×10⁻⁶ cm/s.
On to `N#Cc1ccc2nc(NC(=O)c3ccc(C(F)(F)F)nc3)n(CC(F)(F)F)c2c1`, for which the “inhibition (INH)” value in the data set on Trypanosoma cruzi [5] is 98%. Further, the half-inhibitory concentration (IC50) worked out at 2600 nM in the data set on Trypanosoma cruzi [1] and 190 nM in the data set with Trypanosoma cruzi [6]. Also, in data set [2], the selectivity ratio is > 25. The 90% effect concentration (IC90) in the data set with Trypanosoma cruzi [6] worked out at 570 nM. The CC50 at 24 h in data set [7] was 18000 nM; in data set [8], > 64000 nM; in [10] it was 1100 nM; in data set [12] it was > 40000 nM; in [15], 8000 nM. Further, the solubility kinetic at 24 h in data set [9] and in data set [14] was < 1 µM each time. Moreover, the Activity with Trypanosoma cruzi [11] was determined as 99%. Also, the microsomal CLint in data set [3] is 18 µL/min/mg. Further, the Papp at 10 µM in [13] is 5.4 ×10⁻⁶ cm/s.
With `CCCn1c(NC(=O)c2ccccn2)nc2cc(F)ccc21`, the IC50 in the data set on Trypanosoma cruzi [1] was found to be 1100 nM. Moreover, the selectivity ratio in data set [2] turned out to be 7. Also, the microsomal CLint in data set [3] worked out at 413 µL/min/mg. Also, the metabolised in [4] stood at 66.2%.
Take `Cn1nc(C(F)(F)F)cc1C(=O)Nc1nc2ccc(C#N)cc2n1CC(F)(F)F`: the “inhibition (INH)” value with Trypanosoma cruzi [5] was determined as 97%. Also, the half-inhibitory concentration (IC50) with Trypanosoma cruzi [1] is 230 nM; in the data set on Trypanosoma cruzi [16], 990 nM; in the data set with Trypanosoma cruzi [6], 190 nM. For the same molecule, the selectivity ratio in data set [2] was 34. Further, the IC90 in the data set on Trypanosoma cruzi [6] was determined as 360 nM. Further, the CC50 at 24 h in [7] was 19000 nM; in [8], 8000 nM; in data set [10], 1100 nM; in data set [12] it was > 40000 nM; in data set [15], 1000 nM. Further, the solubility kinetic at 24 h in [9] and in data set [14] was < 1 µM each time. The Activity in the data set with Trypanosoma cruzi [11] came out at 99%. Further, the microsomal CLint in [3] amounted to 28 µL/min/mg. In data set [13], the Papp at 10 µM came out at 2.4 ×10⁻⁶ cm/s.
As to `N#Cc1ccc2nc(NC(=O)c3ccnc(C(F)(F)F)c3)n(CC(F)(F)F)c2c1`, the “inhibition (INH)” value in the data set with Trypanosoma cruzi [5] is 91%. Also, the concentration for half-maximal inhibition (IC50) in the data set on Trypanosoma cruzi [1] came out at 280 nM; with Trypanosoma cruzi [16], 1320 nM; in the data set on Trypanosoma cruzi [6] it was 140 nM. Further, the selectivity ratio in data set [2] was > 231. In addition, in the data set on Trypanosoma cruzi [6], the IC90 worked out at 310 nM. The CC50 at 24 h in [7] was 50000 nM; in data set [8], > 64000 nM; in data set [10], 2400 nM; in data set [12], > 40000 nM; in data set [15] it was 4000 nM. Also, the solubility kinetic at 24 h in data set [9] and in [14] was < 1 µM throughout. In addition, the Activity in the data set on Trypanosoma cruzi [11] turned out to be 98%. For the same molecule, the microsomal CLint in data set [3] is 27 µL/min/mg. For the same molecule, in data set [13], the Papp at 10 µM worked out at 2.3 ×10⁻⁶ cm/s.
